From ChEMBL document CHEMBL1130129, “Immunologically specific activation of a cephalosporin derivative of mitomycin C by monoclonal antibody beta-lactamase conjugates” (J Med Chem, 1997)

Columns and labels:
[1] = substrate: CO[C@@]12[C@H](COC(N)=O)C3=C(C(=O)C(C)=C(NCC4=C(C(=O)O)N5C(=O)[C@@H](NC(=O)Cc6ccccc6)[C@H]5SC4)C3=O)N1C[C@@H]1N[C@@H]12; experiment: (§1) Determination of kinetic constant (Km) for hydrolysis by beta-lactamase from Enterobacter cloacae 99
Procedure, shortened: (§2)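 Purified E. cloacae β-lactamase (0.1 µg/mL) added to prodrug in PBS pH 7.2 containing 12.5 µg/mL bovine serum albumin, 23 °C; β-lactam hydrolysis followed by loss of absorbance at 260 nm. Initial velocities taken from linear portions of absorbance-time plots and used to derive kinetic constants.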

[2] = substrate: O=C(Cc1ccccc1)N[C@@H]1C(=O)N2C(C(=O)O)=C(COC(=O)Nc3ccc(N(CCCl)CCCl)cc3)CS[C@H]12; experiment: as §1; procedure, shortened: as §2
[3] = substrate: O=C(O)CCCC(=O)N[C@@H]1C(=O)N2C(C(=O)O)=C(COC(=O)Nc3ccc(N(CCCl)CCCl)cc3)CS[C@H]12; experiment: as §1; procedure, shortened: as §2
[4] = substrate: CO[C@@]12[C@H](COC(N)=O)C3=C(C(=O)C(C)=C(NCC4=C(C(=O)O)N5C(=O)[C@@H](NC(=O)CCCC(=O)O)[C@H]5SC4)C3=O)N1C[C@@H]1N[C@@H]12; experiment: as §1; procedure, shortened: as §2

B1: Beta-lactamase (Enterobacter cloacae), P05364 (protein)
chain: MMRKSLCCALLLGISCSALATPVSEKQLAEVVANTITPLMKAQSVPGMAVAVIYQGKPHYYTFGKADIAANKPVTPQTLFELGSISKTFTGVLGGDAIARGEISLDDAVTRYWPQLTGKQWQGIRMLDLATYTAGGLPLQVPDEVTDNASLLRFYQNWQPQWKPGTTRLYANASIGLFGALAVKPSGMPYEQAMTTRVLKPLKLDHTWINVPKAEEAHYAWGYRDGKAVRVSPGMLDAQAYGVKTNVQDMANWVMANMAPENVADASLKQGIALAQSRYWRIGSMYQGLGWEMLNWPVEANTVVEGSDSKVALAPLPVAEVNPPAPPVKASWVHKTGSTGGFGSYVAFIPEKQIGIVMLANTSYPNPARVEAAYHILEALQ
B1 showed a Km [1] of 48.9 µM, a Km [2] of 7 µM and a Km [3] of 43.2 µM. For the same protein, the Km [4] was 119 µM.
